These results are taken from PMC4398657 (Bioorganic & medicinal chemistry, 2015).

The test system of series [1] is wild-type E. coli (AB1157). Nature of the series: Checkerboard assay: minimum potentiation concentration. Particulars: potentiation of LVX and PIP, antibiotic not separated. It is filed as cell-based, Escherichia coli.
Series [2] relates to transmembrane proton gradient, E. coli NCM3722. Description: LacY permease-dependent uptake and accumulation of [3H]-TMG. Type of series: cell-based, Escherichia coli. Particulars: concentrations up to 20 µM. The gist of the method: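 Whole E. coli cells take up [methyl-³H] β-D-thiogalactopyranoside through the LacY permease, and accumulation depends on proton motive force. The tracer stock was 1 mCi/ml at a specific activity of 7 Ci/mmol. Accumulated radiolabel was measured in the presence of test compound to estimate disruption of the transmembrane proton gradient.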

The test system of series [3] is outer membrane of E. coli strain deficient in AcrAB (HN1159). Nature of the series: Nitrocefin influx. Type of series: cell-based, Escherichia coli.
The subject of series [4] is AcrB (AcrAB-TolC in E. coli). Description: Cell-based assay of kinetic parameters. Also on record: species or system Escherichia coli. Particulars: manuscript in preparation.
Series [5] in a line: Murine liver microsome stability. It is filed as in vitro ADME, mouse. Particulars: % remaining after 60 min at 37 °C in the presence of NADPH; 25 µM compound. In a few lines: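 Pooled mouse liver microsomes (0.5 mg/mL final) with test compound at 25 µM final, in 100 mM potassium phosphate pH 7.4 and 3 mM MgCl₂, with or without 2 mM NADPH (no-NADPH as control); 1 h at 37 °C; stopped with an equal volume of acetonitrile with 0.1% TFA. Value is the compound peak-area ratio of +NADPH to no-NADPH.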
Background: Microsomes from liver hold many membrane-bound enzymes, among them those of drug oxidation.

Series [6] has as its system wild-type E. coli (AB1157). Particulars: antibacterial activity of the EPI alone; cited from earlier work.

Marks after values point to notes of the source that are not given here.

For the compound `CC1(C)Cc2c(C#N)c(SCC(=O)c3ccccc3)nc(N3CCOCC3)c2CO1` [Compound 12c], the “EPI potency / MPC4 in words” value in series [1] is “inactive”. Same read-out and setting: to `CC1(C)Cc2c(C#N)c(SCC(O)c3ccccc3)nc(N3CCOCC3)c2CO1` (stereo not drawn) [Compound 12d, 6-(2-hydroxy-2-phenylethylthio)-5-cyano-3,3-dimethyl-8-morpholino-3,4-dihydro-1H-pyrano[3,4-c]pyridine] belongs “inactive”; to `CC1(C)Cc2c(C#N)c(SCCC#N)nc(N3CCOCC3)c2CO1` [Compound 20a], “inactive”.

As to `COc1cccc(CCSc2nc(N3CCOCC3)c3c(c2C#N)CC(C)(C)OC3)c1` [Compound 20f], in series [2], the “inhibition of uptake and accumulation of 3H-TMG” value (shortened to “inhibition”) was “none of the analogs significantly inhibited uptake and accumulation”. The “rate of nitrocefin influx” value in series [3] was “none of the compounds increased the rate of nitrocefin influx”.

Regarding `COCCN1CCN(c2nc(SCCc3ccc(OC)cc3)c(C#N)c3c2COC(C)(C)C3)CC1` [Compound 21f], the “inhibition” value in series [2] is “none of the analogs significantly inhibited uptake and accumulation”. With `COCCN1CCN(c2nc(SCCc3ccc(OC)c(OC)c3)c(C#N)c3c2COC(C)(C)C3)CC1` [Compound 21g], in series [2], the “inhibition” value was “none of the analogs significantly inhibited uptake and accumulation”. For `CC(=O)Nc1ccc(CCSc2nc(N3CC(C)OC(C)C3)c3c(c2C#N)CC(C)(C)OC3)cc1` (stereo not drawn) [Compound 22f, 6-(4-acetamidophenethylthio)-5-cyano-3,3-dimethyl-8-(2,6-dimethyl-4-morpholino)-3,4-dihydro-1H-pyrano[3,4-c]pyridine], the “potency against AcrB relative to MBX2319” value in series [4] is recorded as “at least 20 fold”. Besides, the MLMS in series [5] is reported as 0 ^* %. As to `CC1CN(c2nc(SCCc3ccc(NC(=O)C(F)(F)F)cc3)c(C#N)c3c2COC(C)(C)C3)CC(C)O1` (stereo not drawn) [Compound 22g, 6-[4-(2,2,2-trifluoroacetamido)phenethylthio]-5-cyano-8-(2,6-dimethylmorpholino)-3,3-dimethyl-3,4-dihydro-1H-pyrano[3,4-c]pyridine], the MLMS in series [5] is 0 ^* %. As for `C=CC(=O)Nc1ccc(CCSc2nc(N3CC(C)OC(C)C3)c3c(c2C#N)CC(C)(C)OC3)cc1` (stereo not drawn) [Compound 22i, 6-(4-acrylamidophenethylthio)-5-cyano-3,3-dimethyl-8-(2,6-dimethyl-4-morpholino)-3,4-dihydro-1H-pyrano[3,4-c]pyridine], the “inhibition” value in series [2] is “none of the analogs significantly inhibited uptake and accumulation”. For the same compound, the “EPI potency / MPC4 in words” value in series [1] is given as “submicromolar”.

As to `CC1CN(c2nc(SCCc3ccc(NC(=N)N)cc3)c(C#N)c3c2COC(C)(C)C3)CC(C)O1` (stereo not drawn) [Compound 22k, 6-(4-guanidinophenethylthio)-5-cyano-3,3-dimethyl-8-(2,6-dimethyl-4-morpholino)-3,4-dihydro-1H-pyrano[3,4-c]pyridine], the “inhibition” value in series [2] was “none of the analogs significantly inhibited uptake and accumulation”. The “EPI potency / MPC4 in words” value in series [1] is “submicromolar”. What is called MIC is the least concentration at which growth counts as inhibited. For the compound `CC1(C)Cc2c(C#N)c(SCCc3ccccc3)nc(N3CCOCC3)c2CO1` [MBX2319, 3,3-dimethyl-5-cyano-8-morpholino-6-(phenethylthio)-3,4-dihydro-1H-pyrano[3,4-c]pyridine], the MIC in series [6] is on record as not below 100 µM.
